Experimental data from ChEMBL document CHEMBL4513216, “Probing the Open Global Health Chemical Diversity Library for Multistage-Active Starting Points for Next-Generation Antimalarials” (ACS Infect Dis, 2020).

Experiment: Toxicity liver stage against HepG2, at 10uM
Format: cell-based
Parameters: test concentration 10 uM, cell line HepG2-A16-CD81EGFP
Conditions: human, HepG2-A16-CD81EGFP cells; read-out: INHIBITION
Method in brief: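 Uninfected HepG2-A16-CD81EGFP cells, 3 × 10^3 per well, 1536-well, plated on prespotted compound at 10 μM final, parasite-free screening media added to match infected plates; puromycin 10 μM positive, DMSO 0.5% negative; run in parallel with 48 h PbLuc assay at 37 °C, 5% CO2; viability by CellTiter-Glo luminescence, normalized to controls.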

Structure (SMILES)	cytotoxicity at 10 µM [%]
C[C@H]1C[C@H]2CN(C(=O)CC3CC3)CC[C@H]2O1	-67.8
CCC1CN(C(=O)c2ccccc2N2CCOCC2)CCN1C(C)C (stereo unspecified)	7.72
Cc1noc(CN2CC=C(c3cnn(C4CCS(=O)(=O)C4)c3)CC2)n1 (stereo unspecified)	-0.89
CN(Cc1cc(C2CC2)on1)C(=O)CN1CC(c2ccccc2)CC1=O (stereo unspecified)	-6.72
O=S1(=O)COCCN1CCOc1ccccc1	5.1
CCCn1cnnc1CN(C)C(=O)C1CCC(=O)N(C2CCCC2)C1 (stereo unspecified)	2.95
CCn1ncnc1CN1CCc2[nH]cnc2C1CCc1ccccc1 (stereo unspecified)	0.0189
COc1ccccc1N1CCN(C(=O)Cn2nc(C)c(C)c2C)C(C)C1 (stereo unspecified)	2.96
OC[C@H]1CCN(Cc2ccc3ccccc3n2)C[C@@H]1O	-6
COCCCN1CC2(CCC1=O)CCN(Cc1cc(C(C)C)no1)CC2	-2.1
OCCC[C@@H]1CN(c2ncc(Cl)cc2Cl)CC[C@@H]1N1CCOCC1	4.24
CC(C)N1CCC(CC(=O)N(C)CC(=O)c2ccc(O)cc2)CC1	5.21
O=C1OCCN1CCNCC1(O)CCCN(CCC2CCCCC2)C1=O (stereo unspecified)	-0.615
COc1ccc(OC)c2c(C)cc(N(CCO)CCO)nc12	-114
CN1CCCN(C(C(=O)O)c2ccc3c(c2)OCO3)CC1 (stereo unspecified)	1.83
COc1cccc2c1OCC(CNc1cc(N)nc(SC)n1)C2 (stereo unspecified)	3.37
O=C(N1CCCC1)N1CCC(c2nccn2Cc2cscn2)CC1	4.8
NC1CCCCN(Cc2ccccc2CS(=O)(=O)c2ccccc2)C1 (stereo unspecified)	-20.9
CCS(=O)(=O)CCNc1nc(C2CCCC2)nc2c1cnn2C	9.35

Structure (SMILES)	cytotoxicity at 10 µM [%]
COc1ccc(OCc2nccc(-c3cc(C(=O)O)ccn3)n2)cc1	-4.81
CCCN1CCN(C(=O)c2cnc(C)nc2)[C@H]2CS(=O)(=O)C[C@H]21	0.0652
CCN1CCCC(c2c(-c3ccccc3)ncn2CC(N)=O)C1 (stereo unspecified)	-15.4
c1cc(CNc2ccc(-c3nc(C4CC4)no3)cn2)no1	1.79
O=C(NC1CCCN(CCCc2ccccc2)C1)c1ccncc1 (stereo unspecified)	0.524
Cc1cccc(N2CCN(CC(=O)N3CCCC(N(C)C)CC3)CC2)c1 (stereo unspecified)	-3.73
COCCNc1nc2c(c(NCc3cnc(C)cn3)n1)CCNCC2	-0.106
COCCC1(C(=O)O)CCCN(CC(=O)NCCc2ccccc2)C1 (stereo unspecified)	2.66
CCc1nnc(CN(C)c2nc(C3CCCC3)nc3c2cnn3C)o1	-11.3
COc1ccc(CN2CCC(O)CC2)c(OC)c1	-9.18
c1ccc(Cc2noc(CN3CCCC3Cn3cccn3)n2)cc1 (stereo unspecified)	-2.57
CCC(O)CN1CCN(C(=O)c2cc3ccccc3n2CC)CC1 (stereo unspecified)	-0.579
Cc1ncc2c(n1)CN(CC(=O)Nc1c(C)nn(C)c1C)CC2	-11.1
Cc1nc(CN(C)C2CCN(CC3CCOCC3)C2)no1 (stereo unspecified)	-4.68
CC(=O)N1CCN(C(=O)c2cccc(OCc3cscn3)c2)CC1	-7.57
Cc1cc(C)c(CNC(=O)NCCC2CCCO2)c(=O)[nH]1 (stereo unspecified)	-6.33
CCn1cnnc1CNC(=O)Cc1ccc2c(c1)OCCO2	-3.27
CCc1n[nH]c(C2CN(C(=O)c3cnc(C)cn3)CCO2)n1 (stereo unspecified)	-2.9
COC(=O)c1cccn1C1CCN(CCN2C(=O)CCC2=O)CC1	0.207

Structure (SMILES)	cytotoxicity at 10 µM [%]
Cc1c(C(=O)N2CCCC(n3cncn3)C2)cnn1C (stereo unspecified)	-9.84
Nc1nc(CN2CCOC(Cn3cccn3)C2)nc2ccccc12 (stereo unspecified)	-20.4
CCCn1nc2c(cc1=O)CN(Cc1nnc(C3CC3)o1)CC2	2.11
Cc1nn(C)c(Cl)c1CNCc1ccc(OCC(N)=O)cc1	1.08
CCc1cccc(NS(=O)(=O)c2cc3c(c(C(=O)O)c2)OCCO3)c1	2.89
CC(NC(=O)NCCCN(C)S(C)(=O)=O)c1ccncc1 (stereo unspecified)	-0.409
O=C(CCc1nccs1)N1CCN(c2cccnn2)CC1	-2.84
Cc1n[nH]c(C)c1NC(=O)CN1CCn2c(nnc2C(C)C)C1	-1.03
O=C(N[C@H]1CN[C@H]2CCCO[C@H]21)c1cscn1	-13.7
CCC(=O)N1C[C@@H](C(=O)NC)[C@H](c2ccnc(N3CCCC3)n2)C1	-1.21
Cn1cccc1CN1CCC2(CCCN(C(=O)c3cnccn3)C2)C1 (stereo unspecified)	-6.36
c1ccc(Cn2cc3c(n2)C(COCC2CC2)OCC3)nc1 (stereo unspecified)	-6.63
Cn1cccc1CN1CCC2(CC1)CN(c1ncccn1)CCO2	-4
c1cc(CN2CCC3(CC2)COC(COCC2CC2)C3)ccn1 (stereo unspecified)	-0.443
Cc1ccccc1C(=O)N1C[C@@H]2COC[C@]2(COCc2cccnc2)C1	4.44
O=C(C1CCOC1)N1CCC2(CC1)COCCN(Cc1ccncc1)C2 (stereo unspecified)	-86
Cn1cc(CN2CCn3c(CNC(=O)c4cccn4C)cnc3C2)cn1	-3.47
O=C(NC1CCC1)[C@H]1C[C@H]2CN(C(=O)Nc3ccc(F)cc3)C[C@@H]1O2	7.2
